Consider 3 molecules from ChEMBL document CHEMBL5653631, “A Potent and Selective ULK1 Inhibitor Suppresses Autophagy and Sensitizes Cancer Cells to Nutrient Stress” (iScience, 2018).

The target in experiment [1] is SRSF protein kinase 1 (Homo sapiens) (UniProt Q96SB4). As to the kind of experiment: Inhibition of human recombinant SRPK1 at 40 nM in presence of ATP by radiometric assay relative to control.
The target of experiment [2] is Calcium/calmodulin-dependent protein kinase type 1G (Homo sapiens) (UniProt Q96NX5). As to the kind of experiment: Inhibition of human recombinant CaMK1g at 40 nM in presence of ATP by radiometric assay relative to control.
Chain of Calcium/calmodulin-dependent protein kinase type 1G (Homo sapiens) (Q96NX5 whole entry): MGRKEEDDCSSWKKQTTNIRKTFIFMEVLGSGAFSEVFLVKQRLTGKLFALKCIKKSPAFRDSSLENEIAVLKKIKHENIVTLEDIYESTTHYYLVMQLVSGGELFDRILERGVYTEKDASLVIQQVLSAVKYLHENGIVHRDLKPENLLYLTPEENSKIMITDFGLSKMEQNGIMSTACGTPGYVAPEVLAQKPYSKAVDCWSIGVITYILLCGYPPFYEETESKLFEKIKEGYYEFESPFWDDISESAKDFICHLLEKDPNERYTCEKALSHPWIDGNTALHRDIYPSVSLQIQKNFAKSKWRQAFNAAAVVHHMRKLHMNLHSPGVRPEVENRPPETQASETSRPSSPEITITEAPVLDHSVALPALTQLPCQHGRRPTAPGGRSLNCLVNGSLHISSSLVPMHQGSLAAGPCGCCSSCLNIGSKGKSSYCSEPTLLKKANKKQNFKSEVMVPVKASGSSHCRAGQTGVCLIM
For experiment [3], the target named is Protein kinase C theta type (Homo sapiens) (UniProt Q04759). As to the kind of experiment: Inhibition of human recombinant PKCt at 40 nM related to control ULK1.
Chain of Protein kinase C theta type (Homo sapiens) (Q04759 whole entry, looked up): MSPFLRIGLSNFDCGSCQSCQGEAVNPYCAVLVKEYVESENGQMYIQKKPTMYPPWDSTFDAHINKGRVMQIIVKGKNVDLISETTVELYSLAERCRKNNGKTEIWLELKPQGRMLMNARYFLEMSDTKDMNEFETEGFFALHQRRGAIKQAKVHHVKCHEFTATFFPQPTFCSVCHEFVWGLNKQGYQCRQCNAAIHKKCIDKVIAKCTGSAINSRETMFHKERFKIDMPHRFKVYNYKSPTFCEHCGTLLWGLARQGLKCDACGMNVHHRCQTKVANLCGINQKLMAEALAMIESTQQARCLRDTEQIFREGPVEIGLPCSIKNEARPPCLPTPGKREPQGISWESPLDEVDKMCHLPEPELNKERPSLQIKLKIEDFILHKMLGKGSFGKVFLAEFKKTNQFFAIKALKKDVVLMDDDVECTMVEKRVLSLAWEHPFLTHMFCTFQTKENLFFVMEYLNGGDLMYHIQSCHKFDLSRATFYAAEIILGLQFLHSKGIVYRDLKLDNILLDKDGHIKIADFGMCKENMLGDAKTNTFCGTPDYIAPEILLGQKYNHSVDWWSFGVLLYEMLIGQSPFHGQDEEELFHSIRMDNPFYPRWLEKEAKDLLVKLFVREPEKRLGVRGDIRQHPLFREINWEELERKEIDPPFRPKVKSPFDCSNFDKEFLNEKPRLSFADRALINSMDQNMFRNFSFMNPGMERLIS
The target in experiment [4] is Serine/threonine-protein kinase MARK1 (Homo sapiens) (UniProt Q9P0L2). As to the kind of experiment: Inhibition of human recombinant MARK1 at 40 nM in presence of ATP by radiometric assay relative to control.
In experiment [5] the target is T1, Aurora kinase A (Homo sapiens) (UniProt O14965).
T1 sequence (whole entry): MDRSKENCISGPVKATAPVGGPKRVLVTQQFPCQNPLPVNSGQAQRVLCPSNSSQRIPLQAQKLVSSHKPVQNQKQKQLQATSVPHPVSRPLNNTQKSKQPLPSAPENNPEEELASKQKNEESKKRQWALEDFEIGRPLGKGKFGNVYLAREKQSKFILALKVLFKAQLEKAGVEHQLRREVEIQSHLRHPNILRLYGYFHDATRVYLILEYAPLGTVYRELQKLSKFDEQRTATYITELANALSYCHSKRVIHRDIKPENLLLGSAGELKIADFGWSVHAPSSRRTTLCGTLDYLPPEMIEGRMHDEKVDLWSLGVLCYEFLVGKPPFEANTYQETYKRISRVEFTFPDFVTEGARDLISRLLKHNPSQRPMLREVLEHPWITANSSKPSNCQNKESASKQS
As to the kind of experiment: Inhibition of human recombinant AurA at 40 nM related to control ULK1. The method, boiled down:
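Radiometric activity assays in a panel of 327 human recombinant kinases, each run in duplicate at one inhibitor concentration. Activity remaining is expressed as percent of vehicle control, and percent inhibition is calculated as 100% minus percent activity remaining.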

Experiment [6] addresses Myosin light chain kinase, smooth muscle (Homo sapiens) (UniProt Q15746). As to the kind of experiment: Inhibition of human recombinant smMLCK at 500 nM in presence of ATP by radiometric assay relative to control.
Experiment [7] concerns the target T2, Ephrin type-B receptor 2 (Homo sapiens) (UniProt P29323).
T2 sequence (whole entry): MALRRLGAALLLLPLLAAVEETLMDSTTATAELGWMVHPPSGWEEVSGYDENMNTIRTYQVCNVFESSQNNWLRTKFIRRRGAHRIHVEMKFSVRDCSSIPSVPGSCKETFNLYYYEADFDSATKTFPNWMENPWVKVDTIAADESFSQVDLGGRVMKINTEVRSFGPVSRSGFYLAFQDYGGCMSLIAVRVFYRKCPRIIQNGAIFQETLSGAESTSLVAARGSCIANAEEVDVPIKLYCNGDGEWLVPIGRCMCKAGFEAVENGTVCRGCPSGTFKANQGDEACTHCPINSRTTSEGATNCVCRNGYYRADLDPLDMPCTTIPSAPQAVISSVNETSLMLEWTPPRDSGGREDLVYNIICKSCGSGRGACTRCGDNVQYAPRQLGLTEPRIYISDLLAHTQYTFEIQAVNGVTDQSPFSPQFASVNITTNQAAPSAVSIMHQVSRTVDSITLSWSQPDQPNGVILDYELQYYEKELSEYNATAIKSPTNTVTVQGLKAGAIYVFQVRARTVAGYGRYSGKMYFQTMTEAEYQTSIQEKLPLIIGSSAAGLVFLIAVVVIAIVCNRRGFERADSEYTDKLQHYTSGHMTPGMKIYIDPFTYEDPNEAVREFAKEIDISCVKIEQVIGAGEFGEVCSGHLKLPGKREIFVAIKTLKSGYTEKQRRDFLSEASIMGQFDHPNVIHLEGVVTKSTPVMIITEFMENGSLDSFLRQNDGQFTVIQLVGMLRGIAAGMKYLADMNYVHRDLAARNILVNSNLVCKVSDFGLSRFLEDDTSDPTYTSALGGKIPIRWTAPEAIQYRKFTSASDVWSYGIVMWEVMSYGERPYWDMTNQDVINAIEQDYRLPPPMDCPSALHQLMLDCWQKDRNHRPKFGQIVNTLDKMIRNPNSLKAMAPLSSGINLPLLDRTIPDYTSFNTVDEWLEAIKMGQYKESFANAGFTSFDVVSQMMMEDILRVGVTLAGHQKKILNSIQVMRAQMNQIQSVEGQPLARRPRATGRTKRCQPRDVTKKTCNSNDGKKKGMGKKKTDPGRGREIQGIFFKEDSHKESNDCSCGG
As to the kind of experiment: Inhibition of human recombinant EphB2 at 500 nM related to control ULK1.

The target of experiment [8] is Tyrosine-protein kinase JAK1 (Homo sapiens) (UniProt P23458). As to the kind of experiment: Inhibition of human recombinant JAK1 at 500 nM related to control ULK1.
Chain of Tyrosine-protein kinase JAK1 (Homo sapiens) (P23458 whole entry): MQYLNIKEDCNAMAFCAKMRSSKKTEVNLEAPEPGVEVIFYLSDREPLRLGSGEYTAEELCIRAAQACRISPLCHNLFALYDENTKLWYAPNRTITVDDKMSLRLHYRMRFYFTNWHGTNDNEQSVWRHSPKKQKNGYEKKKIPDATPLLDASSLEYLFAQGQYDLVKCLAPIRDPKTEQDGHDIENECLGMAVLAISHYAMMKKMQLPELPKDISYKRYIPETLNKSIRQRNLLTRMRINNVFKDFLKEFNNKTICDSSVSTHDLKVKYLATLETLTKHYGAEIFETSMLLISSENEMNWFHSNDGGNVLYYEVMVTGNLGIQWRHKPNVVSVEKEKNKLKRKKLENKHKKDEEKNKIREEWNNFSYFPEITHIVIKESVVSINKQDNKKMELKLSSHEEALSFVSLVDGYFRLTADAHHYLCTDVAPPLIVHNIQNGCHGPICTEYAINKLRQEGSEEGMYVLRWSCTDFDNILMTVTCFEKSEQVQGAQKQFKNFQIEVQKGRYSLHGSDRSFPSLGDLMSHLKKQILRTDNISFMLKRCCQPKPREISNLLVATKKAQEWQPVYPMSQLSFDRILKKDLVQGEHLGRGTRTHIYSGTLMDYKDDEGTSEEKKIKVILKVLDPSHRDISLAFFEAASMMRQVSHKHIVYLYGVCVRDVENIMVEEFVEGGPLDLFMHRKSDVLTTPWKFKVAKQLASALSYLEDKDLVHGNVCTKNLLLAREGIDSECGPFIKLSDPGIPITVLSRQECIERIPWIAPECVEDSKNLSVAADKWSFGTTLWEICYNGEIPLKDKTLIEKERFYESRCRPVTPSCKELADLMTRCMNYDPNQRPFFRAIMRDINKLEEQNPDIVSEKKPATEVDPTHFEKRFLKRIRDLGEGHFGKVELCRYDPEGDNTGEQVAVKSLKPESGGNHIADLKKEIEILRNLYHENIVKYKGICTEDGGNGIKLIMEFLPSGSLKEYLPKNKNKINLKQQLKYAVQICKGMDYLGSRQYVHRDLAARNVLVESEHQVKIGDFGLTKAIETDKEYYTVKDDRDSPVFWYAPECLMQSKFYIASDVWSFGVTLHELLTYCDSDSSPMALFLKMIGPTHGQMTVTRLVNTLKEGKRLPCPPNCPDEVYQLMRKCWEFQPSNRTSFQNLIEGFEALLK
Experiment [9] deals with Calcium/calmodulin-dependent protein kinase type 1B (Homo sapiens) (UniProt Q6P2M8). As to the kind of experiment: Inhibition of human recombinant CaMK1b at 15 nM related to control ULK1.
Chain of Calcium/calmodulin-dependent protein kinase type 1B (Homo sapiens) (Q6P2M8 whole entry): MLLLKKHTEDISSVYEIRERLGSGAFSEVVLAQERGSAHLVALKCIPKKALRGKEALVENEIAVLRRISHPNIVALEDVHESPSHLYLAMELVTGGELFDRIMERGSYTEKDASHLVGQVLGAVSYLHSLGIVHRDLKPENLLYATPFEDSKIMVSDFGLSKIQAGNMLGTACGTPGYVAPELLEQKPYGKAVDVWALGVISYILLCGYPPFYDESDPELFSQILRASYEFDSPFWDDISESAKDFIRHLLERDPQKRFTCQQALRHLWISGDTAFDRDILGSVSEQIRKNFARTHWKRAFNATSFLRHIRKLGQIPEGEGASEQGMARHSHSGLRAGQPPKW
The target of experiment [10] is T3, Tyrosine-protein kinase receptor TYRO3 (Homo sapiens) (UniProt Q06418).
T3 sequence (whole entry): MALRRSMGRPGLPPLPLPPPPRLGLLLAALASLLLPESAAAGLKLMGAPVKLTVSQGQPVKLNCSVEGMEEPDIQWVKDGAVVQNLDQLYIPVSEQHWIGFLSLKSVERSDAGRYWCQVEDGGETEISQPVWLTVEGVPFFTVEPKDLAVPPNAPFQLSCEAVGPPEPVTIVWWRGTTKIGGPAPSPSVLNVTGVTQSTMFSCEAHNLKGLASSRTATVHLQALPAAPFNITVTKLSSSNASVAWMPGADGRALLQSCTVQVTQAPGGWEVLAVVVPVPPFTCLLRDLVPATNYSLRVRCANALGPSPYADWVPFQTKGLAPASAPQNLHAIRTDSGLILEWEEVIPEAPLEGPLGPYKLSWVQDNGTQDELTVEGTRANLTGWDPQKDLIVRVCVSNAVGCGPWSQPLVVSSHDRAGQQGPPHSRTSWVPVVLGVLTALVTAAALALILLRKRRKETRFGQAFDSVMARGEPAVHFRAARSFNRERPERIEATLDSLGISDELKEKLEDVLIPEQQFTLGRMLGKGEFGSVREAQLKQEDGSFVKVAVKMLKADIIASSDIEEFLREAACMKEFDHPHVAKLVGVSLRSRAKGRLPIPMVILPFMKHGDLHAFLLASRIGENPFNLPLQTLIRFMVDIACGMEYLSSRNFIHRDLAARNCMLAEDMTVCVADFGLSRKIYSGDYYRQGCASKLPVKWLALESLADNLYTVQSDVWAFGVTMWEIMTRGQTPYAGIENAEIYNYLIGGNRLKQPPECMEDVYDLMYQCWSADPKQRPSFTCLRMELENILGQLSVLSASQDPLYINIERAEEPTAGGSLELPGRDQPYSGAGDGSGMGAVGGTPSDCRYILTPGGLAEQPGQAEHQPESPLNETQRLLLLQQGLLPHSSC
As to the kind of experiment: Inhibition of human recombinant TYRO3 at 15 nM related to control ULK1.

Chain of Myosin light chain kinase, smooth muscle (Homo sapiens) (Q15746 whole entry): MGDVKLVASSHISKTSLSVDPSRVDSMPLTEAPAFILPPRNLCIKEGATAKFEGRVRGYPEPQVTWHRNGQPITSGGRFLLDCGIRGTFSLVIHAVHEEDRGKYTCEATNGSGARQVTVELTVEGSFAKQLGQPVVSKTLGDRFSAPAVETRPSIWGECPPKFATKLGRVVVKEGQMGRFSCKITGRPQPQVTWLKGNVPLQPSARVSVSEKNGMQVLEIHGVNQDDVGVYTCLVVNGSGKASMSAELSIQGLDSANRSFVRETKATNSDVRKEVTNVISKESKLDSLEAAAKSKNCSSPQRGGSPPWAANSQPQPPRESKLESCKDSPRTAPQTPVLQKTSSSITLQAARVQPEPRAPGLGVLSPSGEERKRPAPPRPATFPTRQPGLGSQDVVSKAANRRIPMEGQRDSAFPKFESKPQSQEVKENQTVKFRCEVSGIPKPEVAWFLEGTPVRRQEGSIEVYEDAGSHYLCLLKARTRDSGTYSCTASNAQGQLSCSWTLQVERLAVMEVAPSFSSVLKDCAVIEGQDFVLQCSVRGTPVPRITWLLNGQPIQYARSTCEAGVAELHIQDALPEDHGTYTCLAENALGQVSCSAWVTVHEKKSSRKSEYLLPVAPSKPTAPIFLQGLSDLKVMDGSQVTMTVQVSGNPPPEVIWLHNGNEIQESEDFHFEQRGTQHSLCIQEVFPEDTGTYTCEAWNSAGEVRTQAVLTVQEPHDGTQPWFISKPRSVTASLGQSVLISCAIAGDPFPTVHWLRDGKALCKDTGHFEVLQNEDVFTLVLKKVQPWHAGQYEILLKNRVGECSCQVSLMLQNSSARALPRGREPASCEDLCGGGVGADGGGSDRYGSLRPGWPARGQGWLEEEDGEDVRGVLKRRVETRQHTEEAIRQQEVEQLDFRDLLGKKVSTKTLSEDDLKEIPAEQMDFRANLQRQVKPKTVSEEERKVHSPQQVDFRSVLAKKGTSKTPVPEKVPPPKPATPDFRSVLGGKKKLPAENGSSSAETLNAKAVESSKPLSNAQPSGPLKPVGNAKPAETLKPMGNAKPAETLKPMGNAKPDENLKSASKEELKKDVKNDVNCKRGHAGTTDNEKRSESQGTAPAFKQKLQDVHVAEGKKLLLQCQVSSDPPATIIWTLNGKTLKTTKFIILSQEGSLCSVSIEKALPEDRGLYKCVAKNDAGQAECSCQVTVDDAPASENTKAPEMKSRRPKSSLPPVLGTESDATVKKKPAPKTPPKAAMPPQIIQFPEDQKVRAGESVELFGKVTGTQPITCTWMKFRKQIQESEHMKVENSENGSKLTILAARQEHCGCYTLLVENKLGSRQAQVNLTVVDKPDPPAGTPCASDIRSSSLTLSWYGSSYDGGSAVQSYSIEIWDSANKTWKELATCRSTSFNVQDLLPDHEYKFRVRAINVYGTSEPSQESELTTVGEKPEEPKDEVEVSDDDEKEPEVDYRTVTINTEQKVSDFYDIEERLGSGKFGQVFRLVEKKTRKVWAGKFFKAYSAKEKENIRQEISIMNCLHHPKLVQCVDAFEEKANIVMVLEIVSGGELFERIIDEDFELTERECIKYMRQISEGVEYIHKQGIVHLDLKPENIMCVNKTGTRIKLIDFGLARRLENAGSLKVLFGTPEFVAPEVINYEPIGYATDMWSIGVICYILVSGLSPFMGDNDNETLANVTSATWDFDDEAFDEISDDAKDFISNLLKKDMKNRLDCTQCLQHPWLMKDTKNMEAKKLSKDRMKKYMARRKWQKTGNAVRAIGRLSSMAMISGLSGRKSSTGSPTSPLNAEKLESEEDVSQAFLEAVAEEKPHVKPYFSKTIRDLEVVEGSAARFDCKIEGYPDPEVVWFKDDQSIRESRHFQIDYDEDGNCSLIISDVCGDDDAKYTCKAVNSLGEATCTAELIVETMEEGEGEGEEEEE

Turning to `O=C(N[C@@H](C1CC1)C(F)(F)F)c1cc(-c2cnn3cc(-c4ccc(F)cc4)cnc23)cs1`, the inhibition stood at 10% in experiment [1], 0% in [2] and 29% in experiment [4]. Moreover, the results for the fold change (FC) in experiment [3] and in experiment [5] were 0 and 0.3, respectively.
Consider `CNC(=O)c1ccccc1Oc1nc(Nc2cc(OC)c(OC)c(OC)c2)ncc1Br`, for which, in experiment [6], the inhibition was 5%. Also, the fold change (FC) in experiment [7] worked out at 0.2; in experiment [8], 0.53.
Regarding `CC(C)[C@H](NC(=O)c1cc(-c2cnn3cc(-c4ccc(OCCN5CCCCC5)cc4)cnc23)cs1)C(F)(F)F`, the fold change (FC) in [9] and in [10] was 0 in each case.
